Assay results collected from several papers.
Compare with care: the assays were run in different laboratories.
PLK4: Serine/threonine-protein kinase PLK4 (PLK4, Homo sapiens, UniProt O00444)
APLNR: Apelin receptor (APLNR, Homo sapiens, UniProt P35414)
ADRA2C: Alpha-2C adrenergic receptor (ADRA2C, Homo sapiens, UniProt P18825)
ESR1: Estrogen receptor (ESR1, Homo sapiens, UniProt P03372)
Si: Sucrase-isomaltase, intestinal (Si, Rattus norvegicus, UniProt P23739)

For `C[C@H](CCCOS(=O)(=O)O)[C@H]1CC[C@H]2[C@@H]3CC[C@H]4C[C@@H](O)CC[C@]4(C)[C@H]3CC[C@]12C`, the IC50 was 7050 nM (cGMP-inhibited 3',5'-cyclic phosphodiesterase 3A (PDE3A, Homo sapiens, UniProt Q14432); enzyme activity; inhibitor).
For `CC(C)C[C@H](NC(=O)[C@H](CC(C)C)NC(=O)[C@@H]1CCCN1C(=O)[C@H](C)NC(=O)[C@@H](NC(=O)[C@H](C)N)C(C)C)C(=O)N[C@@H](Cc1c[nH]cn1)C(=O)N[C@@H](CO)C(=O)N[C@H](C(=O)O)[C@@H](C)OP(=O)(O)O`, the Kd was 39.8 nM (PLK4; binding; MST; pH 8).
For `CC[C@H](C)[C@H](NC(=O)[C@H](CCCCN)NC(=O)[C@H](CCCCN)NC(=O)[C@H](C)NC(=O)[C@H](C)NC(=O)[C@@H](NC(=O)[C@H](CCCNC(=N)N)NC(=O)[C@H](CCSC)NC(=O)[C@H](CCC(N)=O)NC(=O)[C@H](CCC(=O)O)NC(=O)[C@H](CCCCN)NC(=O)[C@@H](N)CO)[C@@H](C)CC)C(=O)NCC(=O)N[C@@H](CC(C)C)C(=O)N[C@@H](CC(C)C)C(=O)N[C@@H](CCC(=O)O)C(=O)O`, the IC50 was 20300 nM (APLNR; calcium signal; antagonist; fluorescence).
`CCCCC1CNC2CCc3ccc(OC)cc3C12` (racemic) gave a Ki of 622 nM (ADRA2C; ligand displacement; radioligand).
For `CC(C)C[C@@H]1NC(=O)[C@H](CCCNC(=N)N)NC(=O)[C@@H]2CCCN2C(=O)[C@H](CCCNC(=N)N)NC(=O)[C@@H](NC(=O)[C@H](Cc2c[nH]cn2)NC(=O)[C@H](CCCCN)NC(=O)[C@@H]2CSSC[C@H](N)C(=O)N[C@@H](CCCNC(=N)N)C(=O)N3CCC[C@H]3C(=O)N[C@@H](CCCNC(=N)N)C(=O)N[C@@H](CC(C)C)C(=O)N2)CSSC[C@@H](C(=O)O)NC1=O`, the IC50 was 10100 nM (APLNR; β-arrestin recruitment; antagonist).
For `CC[C@H](C)[C@H](NC(=O)[C@H](CCSC)NC(=O)[C@H](CCC(N)=O)NC(=O)[C@H](CCCNC(=N)N)NC(=O)[C@H](Cc1ccccc1)NC(=O)CN)C(=O)N[C@@H](C)C(=O)N[C@@H](CCCNC(=N)N)C(=O)N[C@@H](C)C(=O)N[C@@H](CCCCN)C(=O)N[C@@H](Cc1ccc(O)cc1)C(=O)N[C@@H](CCC(N)=O)C(=O)NCC(=O)N[C@@H](CC(C)C)C(=O)N[C@@H](CC(C)C)C(=O)N[C@@H](Cc1ccc(O)cc1)C(=O)O`, the EC50 was 614 nM (APLNR; calcium signal; agonist; fluorescence).
`CC[C@H](C)[C@H](NC(=O)[C@@H](N)CCC(=O)O)C(=O)N[C@@H](C)C(=O)N1CCC[C@H]1C(=O)N[C@H](C(=O)N[C@@H](CC(C)C)C(=O)N[C@@H](Cc1c[nH]cn1)C(=O)N[C@@H](CO)C(=O)N[C@H](C(=O)O)[C@@H](C)OP(=O)(O)O)C(C)C` gave a Kd of 22.9 nM (PLK4; binding; MST; pH 8).
With `CC[C@H](C)[C@H](NC(=O)[C@H](CO)NC(=O)[C@H](Cc1c[nH]cn1)NC(=O)[C@H](Cc1ccccc1)NC(=O)[C@H](CCCCN)NC(=O)[C@H](CCCCN)NC(=O)[C@H](CS)NC(=O)[C@H](CC(C)C)NC(=O)[C@H](CCC(=O)O)NC(=O)[C@@H]1CCCN1C(=O)[C@@H](N)CO)C(=O)N1CCC[C@H]1C(=O)N[C@@H](CC(C)C)C(=O)N[C@@H](Cc1ccccc1)C(=O)N1CCC[C@H]1C(=O)O` the EC50 was 127 nM (APLNR; calcium signal; agonist; fluorescence).
`CC(c1ccccc1)(c1ccc(O)cc1)c1ccc(O)cc1` has an IC50 of 20700 nM (ESR1; reporter gene; antagonist; luciferase).
`Clc1ccc(C(c2ccccc2Cl)C(Cl)(Cl)Cl)cc1` (stereo not shown) has an IC50 of 2720 nM (Glucocorticoid receptor (NR3C1, Homo sapiens, UniProt P04150); ligand displacement).
The IC50 of `CC(C)(c1ccc(O)cc1)c1ccc(C(C)(C)c2ccc(O)cc2)cc1` is reported as 2900 nM (ESR1; reporter gene; antagonist; luciferase).
For `CCCCCc1cc(O)c2c(c1)OC(C)(CCC=C(C)C)C=C2` (stereo not shown), the IC50 was 540000 nM (Si; enzyme activity; inhibitor; absorbance).
`COc1cc2c(cc1OC)CN(CCc1ccc(NC(=O)c3cccc4c(=O)c5cccc(OC)c5[nH]c34)cc1)CC2` gave a Ki of 150 nM (ADRA2C; cell-free assay).
`CCCCCc1cc(O)c(C/C=C(\C)CCC=C(C)C)c(O)c1` has an IC50 of 620000 nM (Si; enzyme activity; inhibitor; absorbance).
For `CC(C)C[C@H](NC(=O)[C@H](CCCNC(=N)N)NC(=O)[C@H](CCCNC(=N)N)NC(=O)[C@H](CS)NC(=O)[C@H](CCCNC(=N)N)NC(=O)[C@H](CCC(=O)O)NC(=O)[C@H](CCCNC(=N)N)NC(=O)[C@@H](N)CO)C(=O)N[C@@H](Cc1c[nH]cn1)C(=O)N[C@@H](CO)C(=O)N[C@@H](CC(C)C)C(=O)N1CCC[C@H]1C(=O)N[C@@H](CC(C)C)C(=O)N[C@@H](Cc1ccccc1)C(=O)N1CCC[C@H]1C(=O)O`, the EC50 was 4.2 nM (APLNR; calcium signal; agonist; fluorescence).
For `CC(C)(C)C#Cc1cc(-c2ccnc(N)c2)cc2c(N)n[nH]c12`, the IC50 was 4590 nM (Inhibitor of nuclear factor kappa-B kinase subunit beta (IKBKB, Homo sapiens, UniProt O14920); enzyme activity; inhibitor; FRET).
